This is an account of results in ChEMBL document CHEMBL4706495, “A novel class of small molecule inhibitors with radioprotective properties” (Eur J Med Chem, 2020).

Data set [1] relates to A2780. Nature of the data set: Cytotoxicity against human A2780 cells assessed as cell viability at 100 uM measured after 48 hrs by WST-1 assay relative to control. Type of data set: functional. Particulars: read-out: Activity. The gist of the method:
(§1)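 Ten-line human panel (9 cancer, 1 non-cancerous). Cells were seeded at a pre-established optimal density (500–30 × 10³ per well) and settled overnight. Compounds came from 10 mM DMSO stocks and were tested at two concentrations. WST-1 readout followed the manufacturer's protocol at the end of cultivation. Viability is expressed as % of untreated control cells, mean of three independent experiments.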
Background: Formazan colour is commonly taken as a measure of viable cells.

The subject of data set [2] is PANC-1. The data set is described as follows: Cytotoxicity against human PANC-1 cells assessed as cell viability at 10 uM measured after 48 hrs by WST-1 assay relative to control. As to conditions: read-out: Activity. Type of data set: functional. The gist of the method:
as §1

Data set [3] deals with HT-29. The data set is described as follows: Cytotoxicity against human HT-29 cells assessed as cell viability at 100 uM measured after 48 hrs by WST-1 assay relative to control. Type of data set: functional. As to conditions: read-out: Activity. A digest of the protocol: as §1
Data set [4] relates to HeLa. Nature of the data set: Cytotoxicity against human HeLa cells assessed as cell viability at 10 uM measured after 48 hrs by WST-1 assay relative to control. Particulars: read-out: Activity. Type of data set: functional. The gist of the method:
as §1

In data set [5] the test system is Jurkat. The data set is described as follows: Cytotoxicity against human Jurkat cells assessed as cell viability at 100 uM measured after 48 hrs by WST-1 assay relative to control. Type of data set: functional. Particulars: read-out: Activity. The gist of the method:
as §1

The subject of data set [6] is SAOS-2. The data set is described as follows: Cytotoxicity against human SAOS-2 cells assessed as cell viability at 10 uM measured after 48 hrs by WST-1 assay relative to control. It counts as functional. Particulars: read-out: Activity. A digest of the protocol:
as §1

For data set [7], the system named is SAOS-2. Nature of the data set: Cytotoxicity against human SAOS-2 cells assessed as cell viability at 100 uM measured after 48 hrs by WST-1 assay relative to control. Type of data set: functional. As to conditions: read-out: Activity. A digest of the protocol:
as §1

Data set [8] deals with A2780. Nature of the data set: Cytotoxicity against human A2780 cells assessed as cell viability at 10 uM measured after 48 hrs by WST-1 assay relative to control. Type of data set: functional. As to conditions: read-out: Activity. The gist of the method:
as §1

Data set [9] can be described thus: Cytotoxicity against human MRC5 cells assessed as cell viability at 10 uM measured after 48 hrs by WST-1 assay relative to control. Particulars: read-out: Activity. It counts as cell-based. A digest of the protocol:
as §1

The subject of data set [10] is MCF7. Nature of the data set: Cytotoxicity against human MCF7 cells assessed as cell viability at 10 uM measured after 48 hrs by WST-1 assay relative to control. Particulars: read-out: Activity. Type of data set: functional. The gist of the method:
as §1

The test system of data set [11] is HeLa. Nature of the data set: Cytotoxicity against human HeLa cells assessed as cell viability at 100 uM measured after 48 hrs by WST-1 assay relative to control. Type of data set: functional. Particulars: read-out: Activity. A digest of the protocol: as §1
Data set [12] has as its system Jurkat. Nature of the data set: Cytotoxicity against human Jurkat cells assessed as cell viability at 10 uM measured after 48 hrs by WST-1 assay relative to control. It counts as functional. As to conditions: read-out: Activity. A digest of the protocol:
as §1

The subject of data set [13] is A549. Nature of the data set: Cytotoxicity against human A549 cells assessed as reduction in cell viability incubated for 24 hrs by MTT assay. It counts as functional, cell-based. As to conditions: A549, 24 h. The gist of the method:
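A-549 cells in DMEM with 10% FBS and 1% penicillin-streptomycin were attached overnight. Compounds were prepared in PBS and serially diluted in DMEM, then incubated 24 h. Viability was read by colorimetric MTT reduction against an untreated control on each plate (100%). IC50 came from four-parameter nonlinear regression of the log concentration-response curve, mean ± SEM. MTC is the highest concentration not differing from control (t-test).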

The test system of data set [14] is MOLT-4. Nature of the data set: Radioprotective activity against gamma irradiation-induced apoptosis in human MOLT-4 cells assessed as viable cells at 100 uM pretreated with compound for 1 hr followed by gamma irradiation and measured after 24 hrs by annexinV/propidium iodide staining based flow cytometry (reference value: 40 %). Type of data set: functional. As to conditions: MOLT-4, light or radiation study, time 25 hrs, read-out: Activity. Background: Flow cytometry measures light scatter and fluorescence of single cells or particles in a stream.

A short description of data set [15]: Cytotoxicity against human MRC5 cells assessed as cell viability at 100 uM measured after 48 hrs by WST-1 assay relative to control. It counts as cell-based. Particulars: read-out: Activity. The gist of the method: as §1
Data set [16] deals with A549. Nature of the data set: Cytotoxicity against human A549 cells assessed as maximum tolerated concentration incubated for 24 hrs by MTT assay. It counts as functional. The gist of the method: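 A-549 cells in DMEM with 10% FBS and 1% penicillin-streptomycin, left to attach overnight. Compounds made up in PBS, serially diluted in DMEM, incubated 24 h, then viability read by MTT reduction against untreated controls on each plate. MTC taken as the highest concentration showing no significant difference from non-treated control (t-test).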

The test system of data set [17] is HT-29. Nature of the data set: Cytotoxicity against human HT-29 cells assessed as cell viability at 10 uM measured after 48 hrs by WST-1 assay relative to control. As to conditions: read-out: Activity. It counts as functional. A digest of the protocol:
as §1

Data set [18] concerns MOLT-4. The data set is described as follows: Cytotoxicity against human MOLT-4 cells assessed as cell viability at 100 uM measured after 48 hrs by WST-1 assay relative to control. It counts as functional. Particulars: read-out: Activity. The gist of the method:
as §1

Data set [19] deals with A549. Nature of the data set: Cytotoxicity against human A549 cells assessed as cell viability at 10 uM measured after 48 hrs by WST-1 assay relative to control. Type of data set: functional. Particulars: read-out: Activity. A digest of the protocol: as §1
Data set [20] relates to A549. Nature of the data set: Cytotoxicity against human A549 cells assessed as cell viability at 100 uM measured after 48 hrs by WST-1 assay relative to control. As to conditions: read-out: Activity. Type of data set: functional. The gist of the method:
as §1

Data set [21] has as its system PANC-1. The data set is described as follows: Cytotoxicity against human PANC-1 cells assessed as cell viability at 100 uM measured after 48 hrs by WST-1 assay relative to control. Particulars: read-out: Activity. It counts as functional. The gist of the method:
as §1

For data set [22], the system named is MCF7. Nature of the data set: Cytotoxicity against human MCF7 cells assessed as cell viability at 100 uM measured after 48 hrs by WST-1 assay relative to control. As to conditions: read-out: Activity. Type of data set: functional. A digest of the protocol: as §1
Data set [23] concerns MOLT-4. The data set is described as follows: Cytotoxicity against human MOLT-4 cells assessed as cell viability at 10 uM measured after 48 hrs by WST-1 assay relative to control. It counts as functional. As to conditions: read-out: Activity. A digest of the protocol: as §1

What is called IC50 is the concentration at which inhibition is half-maximal. Consider `OCCN1CCN(CC(O)COc2ccc3ccccc3c2)CC1` (stereo unspecified), for which the viability at 100 µM in data set [1] worked out at 91%; in data set [3], 103%; in data set [5], 96%; in data set [7], 91%; in [11], 116%; in data set [14], 65%. In addition, the viability at 100 µM in data set [18] was 100%; in data set [20], 102%; in data set [21] it was 95%; in [22], 93%. Also, the viability at 10 µM was found to be 101% in data set [2]; 109% in [4]; 98% in data set [6]; 99% in data set [8]; 93% in data set [10]; 97% in data set [12]. For the same compound, the viability at 10 µM in [17] stood at 92%; in data set [19] it was 102%; in data set [23] it was 109%. In data set [9], the viability at 48 h, 10 µM was determined as 103%. In addition, the concentration for half-maximal inhibition (IC50) in data set [13] was 310 µM. For the same compound, the viability at 48 h, 100 µM in [15] amounted to 98%. Besides, in data set [16], the MTD was 0.02 mM.
Turning to `Cc1ccc(OCC(O)CN2CCN(CCO)CC2)cc1` (stereo unspecified), the viability at 100 µM in data set [1] turned out to be 94%; in data set [3], 107%; in [5] it was 97%; in data set [7], 83%; in data set [11], 101%; in data set [14], 58%. Besides, the viability at 100 µM in data set [18] is 103%; in [20] it was 110%; in data set [21], 99%; in data set [22], 100%. Moreover, the viability at 10 µM stood at 102% in [2]; 100% in data set [4]; 102% in [6]; 97% in data set [8]; 107% in data set [10]; 101% in data set [12]. Moreover, the viability at 10 µM in data set [17] is 98%; in [19], 106%; in data set [23] it was 103%. For the same compound, the viability at 48 h, 10 µM in data set [9] worked out at 112%. Further, in data set [13], the IC50 turned out to be 2430 µM. Further, in data set [15], the viability at 48 h, 100 µM worked out at 100%. In [16], the MTD amounted to 0.29 mM.
